The source of these data is paper PMC9624268 (Translational Vision Science & Technology, 2022).

Data set [1] relates to choroidal neovascularization. The settings on record: mice, cited from earlier work.
For data set [2] the following is noted: pigmented rats, single oral dose 10 mg/kg; cited from earlier work.
Data set [3] is classed as in vivo, rat. Particulars: single oral dose 20 mg/kg. The method in brief: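 Male pigmented Long–Evans rats (n = 10) got a single oral dose of 20 mg/kg [14C]-labelled test compound in PEG 400:saline:DMSO 60:36.3:3.7 (v:v:v), prepared on the day of dosing. Frozen carcasses were cut into ~40 μm sagittal sections and imaged at 50 μm resolution. Densitometry gave μg equivalents/g, and tissue t1/2 came from noncompartmental analysis.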

The format of data set [4] is in vivo, rat. The settings on record: albino rats, single oral dose 20 mg/kg, whole-body autoradiography. The procedure, abridged: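 Male albino Wistar Han rats (n = 3) got a single oral dose of 20 mg/kg [14C]-labelled test compound. It was suspended on the day of dosing in PEG 400:saline:DMSO 60:36.3:3.7 (v:v:v). Carcasses were frozen in hexane/dry ice, stored at or below −20°C, and cut into ~40 μm sagittal sections. Imaging was at 50 μm resolution. Radioactivity was quantified by image densitometry as μg equivalents/g.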

Data set [5] can be described thus: GLP toxicology study, ophthalmic findings in rats. Type of data set: in vivo, rat. Particulars: oral administration, 1 month, 3 months, 6 months.
For a further data set, the system named is rodent factor D. Particulars: stated in discussion, no reference given; cited from earlier work.
The format of data set [6] is in vivo, rabbit.
The nature of data set [7]: GLP toxicology study, ophthalmic findings and ERG in dogs. The data set is classed as in vivo, dog.
The format of data set [8] is in vivo, rabbit. The source holds these as a separate data set.

Where two headings read alike, the source gives them in different places.

Turning to `Cc1ccc(Nc2nccc(N(C)c3ccc4c(C)n(C)nc4c3)n2)cc1S(N)(=O)=O` [Pazopanib], the plasma levels result in [1] (3 days after a single loading dose 10 mg/kg) was “undetectable”. Besides, the “choroidal neovascularization lesion size” value in [1] (single loading dose 10 mg/kg, up to 2 weeks after choroidal neovascularization induction) is “significantly reduced”. The “time detected in melanin-containing tissues including the uveal tract” value in data set [2] is given as “up to 35 days”.
As to [^14C]-danicopan, the “time postdose at which radioactivity remained quantifiable in uveal tract” value in data set [3] (pigmented rats, uveal tract (28 days)) was 672 h. The “radioactivity in most tissues at 24 hours postdose” value in data set [3] (pigmented rats, whole-body autoradiography) was “nonquantifiable”; in [4] it was “nonquantifiable”. Besides, the “radioactivity in plasma and whole blood” value in data set [3] (after 8 hours postdose) is “undetectable”.
With `CC(=O)c1nn(CC(=O)N2C[C@H](F)C[C@H]2C(=O)Nc2cccc(Br)n2)c2ccc(-c3cnc(C)nc3)cc12` [Danicopan], the “clinical or histopathological ophthalmic findings” value in data set [5] is given as “no clinical or histopathological ophthalmic findings”; in data set [7] (oral administration, 14 days, 3 months, 9 months, GLP), “no clinical or histopathological ophthalmic findings”. Moreover, in the data set with rodent factor D, the “inhibitory effect on rodent factor D” value is reported as “lack of an inhibitory effect”. In addition, the AUClast is 37,400 h·ng/g in data set [6] (DB rabbit, single oral dose 15 mg/kg, choroid/BrM/RPE, mean); 998 ng·h/g in [6] (DB rabbit, single oral dose 15 mg/kg, neural retina, mean); 1010 ng·h/g in data set [8] (NZW rabbit, single oral dose 15 mg/kg, choroid/BrM/RPE, mean); 665 ng·h/g in [8] (NZW rabbit, single oral dose 15 mg/kg, neural retina, mean). The MRTlast in [6] (DB rabbit, single oral dose 15 mg/kg, neural retina, mean, 15 mg/kg) stood at 7.83 h. In addition, the “dose-exposure relationship, plasma and neural retina” value in data set [6] (DB rabbits, 7.5, 15 and 50 mg/kg/dose twice daily for 15 days (data not shown)) is given as “approximate dose linearity”. Further, the “time through which exposure was detected in plasma after the last dose” value in [6] (DB rabbits, 7.5, 15 and 50 mg/kg/dose twice daily for 15 days, plasma) was found to be 24 h. The “dose-exposure relationship, choroid/BrM/RPE” value in [6] (DB rabbits, between 15 and 50 mg/kg/dose twice daily for 15 days (data not shown)) is on record as “less-than-dose proportionality”. Also, the peak concentration (Cmax) (as a rule, the peak of the concentration-time curve) stood at 917 ng/g in data set [6] (Dutch Belted, rabbit, choroid/BrM/RPE, po, 15 mg/kg, DB rabbit, single oral dose 15 mg/kg, mean); 145 ng/g in [6] (Dutch Belted, rabbit, neural retina, po, 15 mg/kg, DB rabbit, single oral dose 15 mg/kg, mean); 172 ng/g in [8] (New Zealand White, rabbit, choroid/BrM/RPE, po, 15 mg/kg, NZW rabbit, single oral dose 15 mg/kg, mean); 200 ng/g in data set [8] (New Zealand White, rabbit, neural retina, po, 15 mg/kg, NZW rabbit, single oral dose 15 mg/kg, mean); 310 ng/mL in data set [8] (New Zealand White, rabbit, plasma, po, 15 mg/kg, NZW rabbit, single oral dose 15 mg/kg, mean). The MRT last – broadly, the average time that molecules of a dose stay in the body – stood at 49.7 h in data set [6] (Dutch Belted, rabbit, choroid/BrM/RPE, po, 15 mg/kg, MRTlast, DB rabbit, single oral dose 15 mg/kg, mean); 5.87 h in data set [8] (New Zealand White, rabbit, choroid/BrM/RPE, po, 15 mg/kg); 1.49 h in [8] (New Zealand White, rabbit, neural retina, po, 15 mg/kg); 4.01 h in [8] (New Zealand White, rabbit, plasma, po, 15 mg/kg). For the same molecule, the “electroretinography (ERG) abnormalities” value in data set [7] (week 38, compared to pretreatment ERG) is “no abnormalities were detected”. Besides, the AUC(0-t) – broadly, the area under the concentration-time curve up to a stated or last time point – in [8] (New Zealand White, rabbit, plasma, po, 15 mg/kg, AUClast, NZW rabbit, single oral dose 15 mg/kg, mean) was 1430 ng·h/mL.
